Experimental data: PMC3895945 (Nuclear medicine and biology, 2013)

How the values were obtained:
9L tumors [1] = assay: Dynamic small animal PET imaging in rats bearing 9L tumors; format: in vivo, Fisher rats; conditions: for tumor uptake kinetics and retention / time to maximum tumor uptake: PET time-activity curves; for tumor uptake kinetics and retention: result in words; for maximum tumor-to-muscle ratio: PET region-of-interest analysis; for maximum tumor-to-muscle ratio / time to maximum tumor uptake: 9L tumors
9L glioma cells = assay: In vitro uptake studies in 9L cells; format: cell-based; conditions: for uptake in 9L cells: result in words
Summary of the method: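 9L gliosarcoma cells were grown in DMEM with 10 % FBS (37 °C, 5 % CO2) and plated at 2.0 × 10^5 cells/well 24 h ahead. Cells were washed with warm PBS containing Ca2+/Mg2+, then given radiolabeled test compound in PBS (~500,000 cpm/mL/well) at 37 °C for 5, 30, 60 or 120 min. They were washed with ice-cold PBS, lysed in 0.1N NaOH and gamma-counted. Uptake was normalised to protein (modified Lowry) as %uptake/100 μg protein, in triplicate.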

In vitro metabolism [2] = format: in vitro ADME, human; conditions: hydrolysis to FET in human blood at 37 °C; average of two experiments
Summary of the method: (§1)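 Radiolabeled test compound (~3 MBq in 50 μL PBS) was added to 1.0 mL preheated blood or a PBS control at 37 °C. Rat blood was freshly drawn from anesthetized Fisher 344 rats into heparin (100 unit/mL); heparinized human blood had been stored at −70 °C. Aliquots taken at 5–120 min were deproteinized with 1 % picric acid and centrifuged. Supernatant was analysed by C-18 radio-HPLC. Percent intact compound versus time was fitted to first-order kinetics.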

9L tumors [3] = assay: In vivo biodistribution in Fisher rats with 9L glioma tumors; design: species or system Fischer 344 rats; conditions: for Tissue distribution Tumor: 9L tumor; for Tumor/Blood / Tumor/Brain / Tumor/Muscle: ratio
[4] = In vivo metabolism studies of FET prodrugs in Fisher 344 rats; conditions: blood drawn 5 min after intravenous injection
Summary of the method: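 Fisher 344 rats received ~37 MBq radiolabeled test compound intravenously. Blood was drawn from the heart 5 min post-injection. 50 μL aliquots were deproteinized with 1 % picric acid and centrifuged at 12,000g. Supernatant was run on C-18 HPLC (CH3CN/0.1 % formic acid), and fractions were gamma-counted. Parent and radio-metabolites were identified by retention time.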

In vitro metabolism [5] = format: in vitro ADME, rat; conditions: hydrolysis to FET in rat blood at 37 °C; average of two experiments
Summary of the method: as §1

[6] = 30 min after intravenous injection
[7] = 60 min after intravenous injection

## O=C[C@H]([18F])[C@@H](O)[C@H](O)[C@H](O)CO [FDG, 2-[^18F]fluoro-2-deoxy-D-glucose, reference compound]
9L tumors [1]
  tumor uptake kinetics and retention: continuously increasing tumor uptake

## N[C@@H](Cc1ccc(OCC[18F])cc1)C(=O)NCC(=O)O [FET-Gly ([^18F]2), O-(2-[^18F]fluoroethyl)-L-tyrosyl-L-glycine]
9L glioma cells
  uptake in 9L cells: negligible uptake
9L glioma cells; 9L glioma cells, 5-120 min incubation at 37 °C
  uptake relative to that of FET: less than 1%
In vitro metabolism [2]
  t1/2 Human blood: 22.7 min
9L tumors [3]; [6]
  Tissue distribution Tumor: 0.81 ± 0.30 % ID/g
  Tissue distribution Blood: 0.72 ± 0.02 % ID/g
  Tissue distribution Bone: 0.41 ± 0.01 % ID/g
  Tissue distribution Brain: 0.33 ± 0.02 % ID/g
  Tissue distribution Heart: 0.67 ± 0.03 % ID/g
  Tissue distribution Kidney: 0.57 ± 0.01 % ID/g
  Tissue distribution Liver: 0.67 ± 0.02 % ID/g
  Tissue distribution Lung: 0.59 ± 0.01 % ID/g
  Tissue distribution Muscle: 0.52 ± 0.04 % ID/g
  Tissue distribution Pancreas: 2.74 ± 0.39 % ID/g
  Tissue distribution Skin: 0.44 ± 0.03 % ID/g
  Tissue distribution Spleen: 0.76 ± 0.05 % ID/g
  Tumor/Blood: 1.13 ± 0.42
  Tumor/Brain: 2.45 ± 0.92
  Tumor/Muscle: 1.56 ± 0.59
9L tumors [3]; [7]
  Tissue distribution Tumor: 0.56 ± 0.33 % ID/g
  Tissue distribution Blood: 0.74 ± 0.06 % ID/g
  Tissue distribution Bone: 0.45 ± 0.04 % ID/g
  Tissue distribution Brain: 0.47 ± 0.06 % ID/g
  Tissue distribution Heart: 0.68 ± 0.05 % ID/g
  Tissue distribution Kidney: 0.57 ± 0.05 % ID/g
  Tissue distribution Liver: 0.66 ± 0.05 % ID/g
  Tissue distribution Lung: 0.62 ± 0.06 % ID/g
  Tissue distribution Muscle: 0.67 ± 0.06 % ID/g
  Tissue distribution Pancreas: 2.92 ± 0.44 % ID/g
  Tissue distribution Skin: 0.46 ± 0.01 % ID/g
  Tissue distribution Spleen: 0.80 ± 0.12 % ID/g
  Tumor/Blood: 0.76 ± 0.45
  Tumor/Brain: 1.19 ± 0.72
  Tumor/Muscle: 0.84 ± 0.50
9L tumors [3]; at 60 min (from 30 min)
  washout from 9L tumors: 31%
9L tumors [3]; biodistribution, 9L tumors
  time to maximum uptake in the tumors: ≤ 30 min
[4]
  metabolized to FET: 72%
In vitro metabolism [5]
  t1/2 Rat blood: 17.3 min
9L tumors [1]
  maximum tumor-to-muscle ratio: 5
  time to maximum tumor uptake: ≤ 20 min
  tumor uptake kinetics and retention: washout

## N[C@@H](Cc1ccc(OCC[18F])cc1)C(=O)O [FET ([^18F]1), O-(2-[^18F]fluoroethyl)-L-tyrosine, reference compound]
9L glioma cells
  uptake in 9L cells: high uptake
9L tumors [1]
  maximum tumor-to-muscle ratio: 5
  time to maximum tumor uptake: ≤ 20 min
  tumor uptake kinetics and retention: long retention
